Experiment [1] addresses Beta-1 adrenergic receptor (Rattus norvegicus, UniProt P18090). The experiment is described as follows: Binding affinity against the beta-1 adrenergic receptor using [3H]- DHA. In a few lines: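 β1 sites in rat cerebral cortex membranes (male Long-Evans, 150–250 g) with [3H]dihydroalprenolol at 0.5 nM final. (-)-Alprenolol at 1 μM final defined the reference. IC50 from four or five concentrations by nonlinear curve fit.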

For experiment [2], the target named is Beta-2 adrenergic receptor (Rattus norvegicus, UniProt P10608). Kind of experiment: Binding affinity against the beta-2 adrenergic receptor using [3H]- DHA. In a few lines: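 β2 sites in rat cerebellum membranes (male Long-Evans, 150–250 g) with [3H]dihydroalprenolol at 0.5 nM final. (-)-Alprenolol at 1 μM final defined the reference. IC50 from four or five concentrations by nonlinear curve fit.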

The subject of experiment [3] is Canis familiaris. The experiment is described as follows: Emesis test in dogs was determined when administered perorally. In kind it is functional. As to conditions: Canis lupus familiaris, po; read-out: MED. In a few lines:
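Fasted dogs (7–12 kg), normally three per dose, were dosed orally and observed hourly for up to 6 h for emesis and other autonomic or behavioural signs. The minimal effective dose was the lowest dose producing emesis in any animal.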

Experiment [4] addresses Muscarinic acetylcholine receptor. Kind of experiment: Binding affinity against muscarinic receptor in rat brain using [3H]- QNB. In kind it is tissue-based. In a few lines: (§1)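 Muscarinic sites in rat brain stem membranes (male Long-Evans, 150–250 g), labelled with [3H]quinuclidinyl benzilate at 0.03 nM final. Oxotremorine at 100 μM final served as the reference displacer. IC50 from four or five concentrations by nonlinear curve fitting.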

For experiment [5], the species on record is Rattus norvegicus. Kind of experiment: Effective dose required for inhibition of conditional avoidance in rats. It is filed as functional. In a few lines: (§2)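 Fasted male Wistar rats (150–250 g) were trained to jump to a platform at a buzzer to avoid grid shock (1.1 mA/s). After oral dosing they were tested every 20 min for 6 h over 19 trials, 10 rats per dose, each rat used once. Peak effect was the mean of the four consecutive trials with the largest effect, computed from response latency. ED50 read graphically from at least three doses.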

The target of experiment [6] is Muscarinic acetylcholine receptor. Kind of experiment: Binding affinity against Muscarinic acetylcholine receptor in rat brain using [3H]- QNB. It is filed as tissue-based. In a few lines: as §1
Experiment [7] has as its system Rattus norvegicus. The experiment is described as follows: Suppression of conditional avoidance after peroral administration. As to conditions: po. In kind it is functional. In a few lines: as §2

Each structure is given as a SMILES string.

Experimental findings from ChEMBL document CHEMBL1123363, “(5-Amino-1,3-dimethyl-1H-pyrazol-4-yl)(2-fluorophenyl)methanones . A series of novel potential antipsychotic agents” (J Med Chem, 1986) are described below.

The term IC50 denotes the midpoint of a concentration-inhibition curve. The low end stands for greater potency in that assay, the high end for weaker potency in that assay. Usually ED50 stands for the dose at which the effect has come halfway, by size or by number of responders. A higher ED50 goes with a need for a large dose.

Sequence of Beta-1 adrenergic receptor (P18090 whole entry): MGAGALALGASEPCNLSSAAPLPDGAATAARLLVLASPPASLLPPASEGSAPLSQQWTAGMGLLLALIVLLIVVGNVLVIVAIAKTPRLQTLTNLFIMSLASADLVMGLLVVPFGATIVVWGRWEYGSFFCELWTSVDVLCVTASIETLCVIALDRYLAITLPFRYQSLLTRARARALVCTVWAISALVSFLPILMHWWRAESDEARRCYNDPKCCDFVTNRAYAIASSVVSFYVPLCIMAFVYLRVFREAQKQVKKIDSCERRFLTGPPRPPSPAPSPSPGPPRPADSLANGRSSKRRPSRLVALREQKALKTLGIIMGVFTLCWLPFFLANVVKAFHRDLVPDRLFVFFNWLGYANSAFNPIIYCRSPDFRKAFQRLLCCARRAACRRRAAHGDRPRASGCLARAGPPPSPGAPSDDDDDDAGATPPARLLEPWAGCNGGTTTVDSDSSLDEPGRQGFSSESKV
Sequence of Beta-2 adrenergic receptor (P10608 whole entry): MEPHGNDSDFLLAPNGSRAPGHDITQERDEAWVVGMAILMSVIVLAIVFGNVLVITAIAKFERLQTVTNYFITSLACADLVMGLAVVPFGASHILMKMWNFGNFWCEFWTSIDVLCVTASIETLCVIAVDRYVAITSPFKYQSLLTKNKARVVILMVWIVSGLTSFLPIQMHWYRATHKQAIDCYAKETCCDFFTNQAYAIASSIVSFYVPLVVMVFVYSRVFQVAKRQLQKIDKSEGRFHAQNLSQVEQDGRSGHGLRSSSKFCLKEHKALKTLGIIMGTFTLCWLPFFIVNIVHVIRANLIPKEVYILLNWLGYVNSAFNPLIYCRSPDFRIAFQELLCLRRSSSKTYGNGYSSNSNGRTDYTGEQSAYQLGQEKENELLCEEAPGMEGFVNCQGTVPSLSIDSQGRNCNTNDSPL

Regarding `CCN(CC)CC(=O)Nc1c(C(=O)c2ccccc2F)c(C)nn1C`, the IC50 in experiment [1] and in experiment [2] was greater than 10 µM each time. In addition, the minimal effective dose in experiment [3] was 56 mg/kg.
With `Cc1nn(C)c(N)c1C(=O)c1ccccc1F`, the IC50 in experiment [4] was greater than 10 µM. Also, the ED50 in experiment [5] was found to be 18 mg/kg.
As for `Cc1nn(C)c(NC(=O)CNCCCN2CCCCC2C)c1C(=O)c1ccccc1F` (configuration not stated), the IC50 in experiment [6] was greater than 10 µM. The same compound registered an ED50 in experiment [7] of 43 mg/kg.
